Test results published in ChEMBL document CHEMBL1140377, “2,5-diketopiperazines as potent, selective, and orally bioavailable oxytocin antagonists. 2. Synthesis, chirality, and pharmacokinetics” (J Med Chem, 2005).

Assays:
[1] = Bioavailability in rat; assay type: ADME, organism-based; details: in vivo
[2] = Volume of distribution in rat; assay type: ADME, organism-based; details: in vivo, read-out: Vdss
[3] = Half life in rat; assay type: ADME; details: in vivo
[4] = Lipophilicity of the compound measured as CHI LogD by HPLC; assay type: physicochemical
[5] = biological target: T1, Oxytocin receptor (Homo sapiens, UniProt P30559); assay: Displacement of [3H]oxytocin from human Oxytocin receptor
T1 sequence (P30559 whole entry): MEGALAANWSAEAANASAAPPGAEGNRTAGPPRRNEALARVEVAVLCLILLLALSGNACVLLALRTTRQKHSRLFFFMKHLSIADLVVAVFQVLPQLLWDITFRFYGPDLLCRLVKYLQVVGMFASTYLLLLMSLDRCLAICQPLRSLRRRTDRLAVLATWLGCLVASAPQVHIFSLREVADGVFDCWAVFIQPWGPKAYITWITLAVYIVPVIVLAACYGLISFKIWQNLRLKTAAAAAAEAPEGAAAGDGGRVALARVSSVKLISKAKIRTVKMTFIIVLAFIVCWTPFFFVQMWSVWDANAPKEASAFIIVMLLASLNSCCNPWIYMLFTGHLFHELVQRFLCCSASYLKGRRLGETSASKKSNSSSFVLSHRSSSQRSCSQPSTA

[6] = Per oral administration of 5 mg/Kg of dose required for measuring Area under concentration of curve in rat; assay type: ADME; details: in vivo
How it was run: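 Rats (n=2) received 5 mg/kg in 5% DMSO/95% PEG400. Plasma exposure is reported as AUC in h ng mL−1.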

[7] = Plasma clearance in rat; details: in vivo
[8] = Volume of distribution in dog; assay type: ADME, organism-based, Canis lupus familiaris; details: in vivo, read-out: Vdss
[9] = Bioavailability in dog; assay type: ADME, organism-based, Canis lupus familiaris; details: in vivo
[10] = biological target: Vasopressin V2 receptor (Homo sapiens, UniProt P30518); assay: Displacement of [3H]oxytocin from human V2 vasopressin receptor
[11] = Plasma clearance in dog; details: in vivo
[12] = biological target: T2, Vasopressin V1b receptor (Homo sapiens, UniProt P47901); assay: Displacement of [3H]vasopressin from human V1b vasopressin receptor
T2 sequence (P47901 whole entry): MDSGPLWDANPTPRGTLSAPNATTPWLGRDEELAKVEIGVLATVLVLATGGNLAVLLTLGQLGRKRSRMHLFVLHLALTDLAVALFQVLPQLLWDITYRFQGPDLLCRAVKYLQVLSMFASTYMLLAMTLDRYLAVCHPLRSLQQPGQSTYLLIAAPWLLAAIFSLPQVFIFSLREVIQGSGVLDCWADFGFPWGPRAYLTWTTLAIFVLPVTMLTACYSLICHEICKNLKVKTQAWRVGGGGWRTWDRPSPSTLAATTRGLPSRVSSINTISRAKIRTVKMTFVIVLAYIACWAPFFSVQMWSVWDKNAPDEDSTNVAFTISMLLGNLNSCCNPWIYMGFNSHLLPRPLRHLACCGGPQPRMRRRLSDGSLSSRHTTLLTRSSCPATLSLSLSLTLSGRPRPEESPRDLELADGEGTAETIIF

[13] = biological target: Vasopressin V1a receptor (Homo sapiens, UniProt P37288); assay: Displacement of [3H]vasopressin from human V1a vasopressin receptor
[14] = Per oral administration of 0.6 mg/Kg of dose required for measuring Area under concentration of curve in dog; details: in vivo
[15] = Per oral administration of 0.6 mg/Kg of dose required for measuring Area under concentration of curve in dog; assay type: ADME, Canis lupus familiaris; details: in vivo
How it was run: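 Dogs (n=1) received 0.6 mg/kg in either 5% DMSO/95% PEG400 or 5% DMSO/95% labrafil. Exposure is given as plasma AUC in h ng mL−1.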

[16] = Per oral administration of 5 mg/Kg of dose required for measuring Area under concentration of curve in dog; assay type: ADME, Canis lupus familiaris; details: in vivo

Sequence of Vasopressin V1a receptor (P37288 whole entry): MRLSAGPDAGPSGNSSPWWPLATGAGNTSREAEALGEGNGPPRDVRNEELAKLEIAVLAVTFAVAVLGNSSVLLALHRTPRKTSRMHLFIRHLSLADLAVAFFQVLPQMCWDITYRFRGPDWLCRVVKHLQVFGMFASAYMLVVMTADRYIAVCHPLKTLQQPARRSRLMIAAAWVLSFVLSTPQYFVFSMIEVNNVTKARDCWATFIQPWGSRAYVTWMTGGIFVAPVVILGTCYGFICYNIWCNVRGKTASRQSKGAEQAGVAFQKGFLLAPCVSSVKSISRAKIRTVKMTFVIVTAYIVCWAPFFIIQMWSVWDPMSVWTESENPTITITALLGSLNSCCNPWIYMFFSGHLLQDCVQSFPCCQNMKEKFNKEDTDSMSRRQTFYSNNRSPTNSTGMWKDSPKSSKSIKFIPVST
Sequence of Vasopressin V2 receptor (P30518 whole entry): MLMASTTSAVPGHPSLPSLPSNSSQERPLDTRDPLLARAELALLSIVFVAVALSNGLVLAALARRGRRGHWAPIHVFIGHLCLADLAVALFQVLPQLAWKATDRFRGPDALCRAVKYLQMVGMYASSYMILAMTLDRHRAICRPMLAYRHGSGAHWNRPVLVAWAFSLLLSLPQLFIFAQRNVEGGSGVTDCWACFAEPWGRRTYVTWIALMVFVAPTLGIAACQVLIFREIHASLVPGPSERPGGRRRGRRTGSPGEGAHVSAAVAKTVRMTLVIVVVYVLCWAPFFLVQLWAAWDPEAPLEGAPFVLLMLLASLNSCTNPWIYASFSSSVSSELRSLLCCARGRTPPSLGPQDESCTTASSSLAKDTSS

SMILES | chromatographic logD [4] | Ki [5] | AUC [6] | further results
CC(C)C[C@@H]1C(=O)N[C@H](C2Cc3ccccc3C2)C(=O)N1[C@@H](C(=O)NC(C)C)c1ccc(S(C)(=O)=O)cc1 | 2.4 | 10 nM | 60 ng·h/mL | bioavailability [1]: 3%; Vd [2]: 0.7 L/kg; half-life [3]: 90 min; CL [7]: 21 mL/min/kg
CC(=O)Nc1ccc([C@@H](C(=O)NC(C)C)N2C(=O)[C@@H](C3Cc4ccccc4C3)NC(=O)[C@H]2CC(C)C)cc1 |  | 126 nM |  | 
CC(C)C[C@@H]1CN[C@H](C2Cc3ccccc3C2)C(=O)N1[C@@H](C(=O)NC(C)C)c1ccccc1 |  | 316 nM |  | 
CC(C)C[C@@H]1C(=O)N[C@H](C2Cc3ccccc3C2)C(=O)N1[C@H](C(=O)NC(C)C)c1ccc(C(F)(F)F)cc1 |  | 79.4 nM |  | 
CC(C)C[C@@H]1C(=O)N[C@H](C2Cc3ccccc3C2)C(=O)N1[C@@H](C(=O)NC(C)C)c1ccc(N(C)C)cc1 | 3.4 | 3.16 nM | 287 ng·h/mL | Vd [8]: 1.7 L/kg; bioavailability [9]: 50%; bioavailability [1]: 5%; Vd [2]: 2.3 L/kg; half-life [3]: 72 min; Ki [10]: > 79400 nM; CL [11]: 15 mL/min/kg; CL [7]: 48 mL/min/kg; Ki [12]: > 50100 nM; Ki [13]: > 39800 nM; AUC [14]: 335 ng·h/mL
Cc1ccc([C@@H](C(=O)NC(C)C)N2C(=O)[C@@H](C3Cc4ccccc4C3)NC(=O)[C@H]2CC(C)C)cc1 |  | 50.1 nM |  | 
CC(C)C[C@@H]1C(=O)N[C@H](C2Cc3ccccc3C2)C(=O)N1[C@H](C(=O)NC(C)(C)C)c1ccc(OC(F)(F)F)cc1 |  | 158 nM |  | 
COc1ccc([C@H](C(=O)NC(C)(C)C)N2C(=O)[C@@H](C3Cc4ccccc4C3)NC(=O)[C@H]2CC(C)C)cc1 | 3.4 | 2.51 nM | 101 ng·h/mL | 
c1ccc2c(c1)CNCO2 |  | 2 nM |  | 
CC(C)C[C@@H]1C(=O)N[C@H](C2Cc3ccccc3C2)C(=O)N1[C@H](C(=O)NC(C)C)c1ccc(C(N)=O)cc1 |  | 158 nM |  | 
CC(C)C[C@@H]1C(=O)N[C@H](C2Cc3ccccc3C2)C(=O)N1[C@H](C(=O)NC(C)C)c1ccc(S(C)(=O)=O)cc1 |  | 100 nM |  | 
CC(C)C[C@@H]1C(=O)N[C@H](C2Cc3ccccc3C2)C(=O)N1[C@@H](C(=O)NC(C)(C)C)c1cccc(N2CCN(C)CC2)c1 |  | 158 nM |  | 
CC(C)C[C@@H]1C(=O)N[C@H](C2Cc3ccccc3C2)C(=O)N1[C@@H](C(=O)NC(C)(C)C)c1ccccc1 |  | 5.01 nM |  | 
CC(C)C[C@@H]1C(=O)N[C@H](C2Cc3ccccc3C2)C(=O)N1[C@@H](C(=O)NC(C)(C)C)c1ccc(Cl)cc1 | 4 | 2.51 nM | 95 ng·h/mL | bioavailability [1]: 2%; Vd [2]: 0.4 L/kg; half-life [3]: 42 min; CL [7]: 43 mL/min/kg
CC(C)C[C@@H]1C(=O)N[C@H](C2Cc3ccccc3C2)C(=O)N1[C@H](C(=O)NC(C)(C)C)c1ccc(Cl)cc1 |  | 158 nM |  | 
CC(=O)Nc1ccc([C@H](C(=O)NC(C)(C)C)N2C(=O)[C@@H](C3Cc4ccccc4C3)NC(=O)[C@H]2CC(C)C)cc1 | 2.4 | 2 nM | 59 ng·h/mL | 
CC(C)C[C@@H]1C(=O)N[C@H](C2Cc3ccccc3C2)C(=O)N1[C@H](C(=O)NC(C)C)c1ccc(N(C)C)cc1 |  | 25.1 nM |  | 

SMILES | chromatographic logD [4] | Ki [5] | AUC [6] | further results
CC(=O)Nc1cccc([C@H](C(=O)NC(C)(C)C)N2C(=O)[C@@H](C3Cc4ccccc4C3)NC(=O)[C@H]2CC(C)C)c1 |  | 6.31 nM |  | 
CC(C)C[C@@H]1C(=O)N[C@H](C2Cc3ccccc3C2)C(=O)N1[C@@H](C(=O)NC(C)(C)C)c1ccc(OC(F)(F)F)cc1 | 4.1 | 5.01 nM | 85 ng·h/mL | 
CC(C)C[C@@H]1C(=O)N[C@H](C2Cc3ccccc3C2)C(=O)N1[C@H](C(=O)NC(C)C)c1ccccc1 |  | 50.1 nM |  | 
CC(C)C[C@@H]1C(=O)N[C@H](C2Cc3ccccc3C2)C(=O)N1[C@@H](C(=O)NC(C)(C)C)c1ccc(N2CCN(C)CC2)cc1 |  | 25.1 nM |  | 
CC(C)C[C@@H]1C(=O)N[C@H](C2Cc3ccccc3C2)C(=O)N1[C@H](C(=O)NC(C)C)c1ccc(F)cc1 |  | 100 nM |  | 
COc1ccc([C@@H](C(=O)NC(C)(C)C)N2C(=O)[C@@H](C3Cc4ccccc4C3)NC(=O)[C@H]2CC(C)C)cc1 |  | 39.8 nM |  | 
CC(C)C[C@@H]1C(=O)N[C@H](C2Cc3ccccc3C2)C(=O)N1[C@@H](C(=O)NC(C)C)c1ccccc1 | 3.2 | 3.98 nM | 114 ng·h/mL | bioavailability [1]: 5%; Vd [2]: 0.8 L/kg; half-life [3]: 60 min; CL [7]: 29 mL/min/kg
CC(C)C[C@@H]1C(=O)N[C@H](C2Cc3ccccc3C2)C(=O)N1[C@@H](C(=O)NC(C)C)c1ccc(F)cc1 | 3.2 | 3.98 nM | 421 ng·h/mL | Vd [8]: 0.8 L/kg; bioavailability [9]: 13%; bioavailability [1]: 13%; Vd [2]: 0.8 L/kg; half-life [3]: 54 min; Ki [10]: > 1260 nM; CL [11]: 5 mL/min/kg; CL [7]: 23 mL/min/kg; Ki [12]: > 6310 nM; Ki [13]: > 6310 nM; AUC [14]: 259 ng·h/mL
CC(C)C[C@@H]1C(=O)N[C@H](C2Cc3ccccc3C2)C(=O)N1[C@@H](C(=O)NC(C)C)c1ccc(C(F)(F)F)cc1 | 3.7 | 5.01 nM | 280 ng·h/mL | 
CC(C)C[C@@H]1C(=O)N[C@H](C2Cc3ccccc3C2)C(=O)N1[C@@H](C(=O)N(C)C(C)C)c1ccccc1 |  | 3.98 nM |  | 
CC(C)C[C@@H]1C(=O)N[C@H](C2Cc3ccccc3C2)C(=O)N1[C@@H](C(=O)NC(C)C)c1ccc(F)cc1F |  |  |  | AUC [15]: 291 ng·h/mL; Vd [8]: 1.2 L/kg; F [9]: 33%; Ki [10]: 631 nM; AUC [16]: 121 ng·h/mL; CL [11]: 11 mL/min/kg; Ki [12]: > 6310 nM; Ki [13]: > 6310 nM
CC(C)C[C@@H]1C(=O)N[C@H](C2Cc3ccccc3C2)C(=O)N1[C@H](C(=O)NC(C)(C)C)c1ccccc1 |  | 79.4 nM |  | 
CC(=O)Nc1ccc([C@H](C(=O)NC(C)C)N2C(=O)[C@@H](C3Cc4ccccc4C3)NC(=O)[C@H]2CC(C)C)cc1 |  | 1.58 nM |  | 
Cc1ccc([C@H](C(=O)NC(C)C)N2C(=O)[C@@H](C3Cc4ccccc4C3)NC(=O)[C@H]2CC(C)C)cc1 | 3.5 | 3.98 nM |  | Vd [2]: 0.6 L/kg; half-life [3]: 36 min; CL [7]: 37 mL/min/kg
C=CCN1C(=O)[C@@H](CC(C)C)N([C@@H](C(=O)NC(C)C)c2ccccc2)C(=O)[C@H]1C1Cc2ccccc2C1 |  | 63.1 nM |  | 
CC(C)C[C@@H]1C(=O)N[C@H](C2Cc3ccccc3C2)C(=O)N1[C@@H](C(=O)NC(C)C)c1ccc(C(N)=O)cc1 | 1.8 | 31.6 nM | 44 ng·h/mL | 
